These results are taken from paper PMC9015489 (Chemmedchem, 2022).

Some results are limits rather than exact numbers.

Data set [1] addresses human serum albumin (Homo sapiens, UniProt P02768). Kind of data set: Plasma protein binding estimated by an HPLC-based method. Format: in vitro ADME.
The subject of data set [2] is NRF2‐ARE pathway. Kind of data set: AREc32 luciferase reporter gene assay. The format is cell-based. As to conditions: for ARE specificity ratio, SR: SR = IC10/ECIR1.5, AREc32 cells, 24 h exposure. The gist of the method:
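AREc32 cells in DMEM+GlutaMAX with 10% FBS and pen/strep, 2650/well, attached 24 h at 37 °C, 5% CO2. Test compound (1×10−15 to 1×10−2 M) for 24 h; tert‐butylhydroquinone as positive control. Luciferase read after PBS washes and Tris/Triton lysis. IR = signal/mean unexposed; ECIR1.5 by linear fit for IR<4. Imaged confluency versus unexposed cells gave IC10 from the linear range.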
For orientation: A reporter such as luciferase makes a cellular process visible.

Data set [3] can be described thus: Experimental distribution coefficient logD7.4. As to conditions: pH 7.4. The format is physicochemical.
The target of data set [4] is human adenosine A2A receptors (Homo sapiens, UniProt P29274). Kind of data set: Radioligand competition binding assay with [3H]CGS-21680. An outline of the steps: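 Membranes from CHO-S cells recombinantly expressing the human adenosine A2A receptor. Competition with the A2A-selective agonist radioligand [3H]CGS-21680. Test compound run at concentrations from 10 nM to 100 μM. Read-out is % inhibition of radioligand binding, with Ki estimated; n=3.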
On the technique in general: Loss of bound radioactivity is the signal in a displacement assay; it reports binding, not function.

The test system of data set [5] is Vero‐E6 cells.
For data set [6], the system named is SARS‐CoV‐2 (B.3 strain). Kind of data set: Vero-E6 SARS-CoV-2 plaque reduction assay. The format is cell-based. (Plaques are areas of infected cells; plaque reduction assays count them against a control.)
The mark [7] stands for this setting: read-out: % inhibition of radioligand binding.

Broadly, the fraction unbound is free concentration divided by total concentration. One may read the chromatographic logD as lipophilicity estimated from chromatographic retention. Read a low chromatographic logD as a more hydrophilic compound. Usually Ki stands for a dissociation constant, usually derived from enzyme kinetics or from competition with a known ligand. Low values mean a stronger hold on the target, high ones a looser hold on the target. As usually defined, the inhibition is how much of the control response was suppressed.

human serum albumin, sequence (P02768 25-609): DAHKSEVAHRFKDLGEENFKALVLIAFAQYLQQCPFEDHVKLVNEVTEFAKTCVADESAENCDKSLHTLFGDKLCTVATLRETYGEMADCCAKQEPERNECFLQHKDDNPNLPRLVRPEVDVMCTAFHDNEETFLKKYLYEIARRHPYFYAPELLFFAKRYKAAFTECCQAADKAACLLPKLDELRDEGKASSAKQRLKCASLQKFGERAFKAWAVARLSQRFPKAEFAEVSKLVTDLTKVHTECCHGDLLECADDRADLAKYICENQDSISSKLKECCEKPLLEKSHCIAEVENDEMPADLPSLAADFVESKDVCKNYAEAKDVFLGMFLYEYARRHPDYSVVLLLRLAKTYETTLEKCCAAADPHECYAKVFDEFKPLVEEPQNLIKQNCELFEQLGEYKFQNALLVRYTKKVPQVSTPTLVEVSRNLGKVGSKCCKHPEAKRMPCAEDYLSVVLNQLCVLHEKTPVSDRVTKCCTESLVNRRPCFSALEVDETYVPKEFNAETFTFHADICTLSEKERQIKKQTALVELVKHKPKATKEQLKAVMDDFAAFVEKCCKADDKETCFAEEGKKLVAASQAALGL
human adenosine A2A receptors, sequence (P29274 whole entry): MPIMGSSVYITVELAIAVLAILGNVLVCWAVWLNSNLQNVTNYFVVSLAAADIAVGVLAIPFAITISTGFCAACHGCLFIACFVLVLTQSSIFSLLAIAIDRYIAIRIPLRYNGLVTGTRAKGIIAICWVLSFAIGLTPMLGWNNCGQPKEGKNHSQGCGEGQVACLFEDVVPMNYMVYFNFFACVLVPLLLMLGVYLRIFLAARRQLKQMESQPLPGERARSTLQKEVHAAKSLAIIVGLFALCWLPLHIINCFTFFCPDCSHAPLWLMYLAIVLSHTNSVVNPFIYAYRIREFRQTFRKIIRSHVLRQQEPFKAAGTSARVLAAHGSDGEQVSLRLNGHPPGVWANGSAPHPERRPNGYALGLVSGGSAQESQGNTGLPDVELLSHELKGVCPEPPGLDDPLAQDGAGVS

Consider `C=C1CCC2[C@](C)(C(=O)NCCC)[C@H](O)CC[C@@]2(C)[C@@H]1C/C=C1/C(=O)OC[C@H]1O` (stereo partly drawn) [16 a, (1S,2R,4aS,5R)‐2‐Hydroxy‐5‐[(2E)‐2‐[(4S)‐4‐hydroxy‐2‐oxo‐tetrahydrofuran‐3‐ylidene]ethyl]‐1,4 a‐dimethyl‐6‐methylene‐N‐propyl‐decalin‐1‐carboxamide], for which the fraction unbound in data set [1] is 0.17. Also, the “ARE specificity ratio, SR” value in data set [2] came to 35.6. In data set [3], this molecule gave a chromatographic logD of 1.9.

On to `C=C1CCC2[C@](C)(C(=O)NCCc3ccccc3)[C@H](O)CC[C@@]2(C)[C@@H]1C/C=C1/C(=O)OC[C@H]1O` (stereo partly drawn) [16 b, (1S,2R,4aS,5R)‐2‐Hydroxy‐5‐[(2E)‐2‐[(4S)‐4‐hydroxy‐2‐oxo‐tetrahydrofuran‐3‐ylidene]ethyl]‐1,4 a‐dimethyl‐6‐methylene‐N‐(2‐phenylethyl)decalin‐1‐carboxamide], for which, in data set [1], the fraction unbound is 0.62. Also, in data set [2], the “ARE specificity ratio, SR” value turned out to be 10.8. This molecule showed a chromatographic logD in data set [3] of 2.5.

Turning to `C=C1CCC2[C@](C)(C(=O)NCCOCCOCCOCCOC)[C@H](O)CC[C@@]2(C)[C@@H]1C/C=C1/C(=O)OC[C@H]1O` (stereo partly drawn) [16 c, (1S,2R,4aS,5R)‐2‐Hydroxy‐5‐[(2E)‐2‐[(4S)‐4‐hydroxy‐2‐oxo‐tetrahydrofuran‐3‐ylidene]ethyl]‐N‐[2‐[2‐[2‐(2‐methoxy‐ethoxy)ethoxy]ethoxy]ethyl]‐1,4 a‐dimethyl‐6‐methylene‐decalin‐1‐carboxamide], the fraction unbound in data set [1] was 0.08. Further, the “ARE specificity ratio, SR” value in data set [2] is 13.3. In data set [3], this molecule returned a chromatographic logD of 1.3.

As to `C=C1CC[C@@H]2[C@](C)(CO)[C@H](O)CC[C@@]2(C)[C@@H]1C/C=C1/C(=O)OC[C@H]1O` [Compound 1, Andrographolide], in data set [2], the “ARE specificity ratio, SR” value is 19.4. This molecule also yielded a Ki in data set [4] greater than 100 µM. In data set [4] (setting [7]), the inhibition at 10 µM worked out at 7% and the inhibition at 100 µM stood at 33%. For the same molecule, the “Effect on Vero-E6 cell proliferation (crystal violet staining)” value in data set [5] (at 10 μM) is on record as “inhibited cell proliferation”. Moreover, the “Toxicity on attached Vero-E6 cells” value in data set [5] (at any concentration (0.5-10 μM)) was “did not show toxicity”.

For `C=C1CCC2[C@](C)(CO)[C@H](O)CC[C@@]2(C)[C@@H]1CCC1C(=O)OC[C@H]1O` (stereo partly drawn) [Compound 11, (4S)‐3‐[2‐[(1R,5R,6R,8aS)‐6‐Hydroxy‐5‐(hydroxymethyl)‐5,8 a‐dimethyl‐2‐methylene‐decalin‐1‐yl]ethyl]‐4‐hydroxy‐tetrahydrofuran‐2‐one], in data set [6], the “Anti-SARS-CoV-2 activity (in words)” value was “did not possess anti‐SARS‐CoV‐2 activities”.

For the molecule `CC(C)(C)c1cc(O)ccc1O` [Tert‐butylhydroquinone, reference compound], the ECIR1.5 in data set [2] (effect concentration causing an induction ratio (IR) of 1.5, linear model, 24 h) was 3.4 ± 0.2 µM.
